Assays:
Type in all cases: functional, cell-based
A549 = experiment: Cytotoxicity against human A549 cells by MTT assay
How it was run: (§1)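 MTT viability read-out on five human cancer lines tested in parallel: breast MCF-7, hepatocellular SMMC-7721, myeloid leukemia HL-60, colon SW480 and lung A-549. IC50 derived by the Reed and Muench method.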

HL-60 = experiment: Cytotoxicity against human HL60 cells by MTT assay; how it was run: as §1
SW480 = experiment: Cytotoxicity against human SW480 cells by MTT assay; how it was run: as §1
MCF7 = experiment: Cytotoxicity against human MCF7 cells by MTT assay; how it was run: as §1
SMMC-7721 = experiment: Cytotoxicity against human SMMC7721 cells by MTT assay; how it was run: as §1

Measured: IC50

COC/C=C1\CN2[C@H]3C[C@@H]1[C@@H]1COC4=Nc5cc6c(c(O[C@@H]7O[C@H](CO)[C@@H](O)[C@H](O)[C@H]7O)c5[C@@]43C[C@@H]12)OCO6
> 40 µM: all assays above

C/C=C1/C[N+]2([O-])[C@H]3C[C@@]45C(=Nc6cc7c(c(OC)c64)OCO7)OC[C@H]3[C@H]1C[C@@H]52
> 40 µM: all assays above

COC/C=C1\C[N+]2([O-])[C@H]3C[C@@]45C(=Nc6cc7c(c(OC)c64)OCO7)OC[C@H]3[C@H]1C[C@@H]52
> 40 µM: all assays above

COc1c2c(cc3c1[C@@]14C[C@H]5[C@@H](COC1=N3)[C@H]1C[C@@H]4N5C/C1=C\CO)OCO2
> 40 µM: all assays above

C/C=C1/CN2[C@H]3C[C@@H]1[C@@H]1COC4=Nc5c(OC)cc(OC)cc5[C@@]43C[C@@H]12
> 40 µM: all assays above

C/C=C1/CN2[C@H]3C[C@@H]1[C@@H]1COC4=Nc5c(cc(OC)c(OC)c5OC)[C@@]43C[C@@H]12
> 40 µM: all assays above

COc1cc(OC)c2c(c1)[C@@]13C[C@H]4[C@@H](COC1=N2)[C@H]1C[C@@H]3N4C/C1=C\CO
> 40 µM: all assays above

C/C=C1/C[N+]2([O-])CC[C@]34C=C(CO)[C@H]1C[C@@]32Nc1ccccc14 (stereo not given in full)
> 40 µM: all assays above

Reference: ChEMBL document CHEMBL1781886, “Monoterpenoid indole alkaloids from Gardneria ovata” (J Nat Prod, 2011)
